Experiments:
Type in all cases: organism-based
Conditions in all cases: in vivo, other, 336 h
Glycine max [1] = assay: Genotoxicity in Glycine max (soybean) exposed to compound through spray 4 times over 2 weeks assessed as relative adduct level A6 measured per 10^9 nucleotides using [32P]labeling based autoradiography relative to untreated control
Procedure, shortened: (§1)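 Plants (2–6 weeks grown), groups of 2–4, sprayed 4 times over 2 weeks with formulations diluted per label (chlorothalonil 1:256, carbaryl 1:64 in water); controls water-sprayed. DNA from 1 g leaf via DNeasy Maxi kit. 10 µg DNA digested with micrococcal nuclease/spleen phosphodiesterase (4 h, 37 °C), NP1-enriched (45 min, 37 °C), labelled with [γ-32P]ATP/T4 kinase (45 min, 37 °C).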

Glycine max [2] = assay: Genotoxicity in Glycine max (soybean) exposed to compound through spray 4 times over 2 weeks assessed as relative adduct level A5 measured per 10^9 nucleotides using [32P]labeling based autoradiography relative to untreated control; procedure, shortened: as §1
Glycine max [3] = assay: Genotoxicity in Glycine max (soybean) exposed to compound through spray 4 times over 2 weeks assessed as relative adduct level A4 measured per 10^9 nucleotides using [32P]labeling based autoradiography relative to untreated control; procedure, shortened: as §1
Glycine max [4] = assay: Genotoxicity in Glycine max (soybean) exposed to compound through spray 4 times over 2 weeks assessed as relative adduct level A3 measured per 10^9 nucleotides using [32P]labeling based autoradiography relative to untreated control; procedure, shortened: as §1
Glycine max [5] = assay: Genotoxicity in Glycine max (soybean) exposed to compound through spray 4 times over 2 weeks assessed as relative adduct level A2 measured per 10^9 nucleotides using [32P]labeling based autoradiography relative to untreated control; procedure, shortened: as §1
Glycine max [6] = assay: Genotoxicity in Glycine max (soybean) exposed to compound through spray 4 times over 2 weeks assessed as relative adduct level A1 measured per 10^9 nucleotides using [32P]labeling based autoradiography relative to untreated control; procedure, shortened: as §1
Glycine max [7] = assay: Genotoxicity in Glycine max (soybean) exposed to compound through spray 4 times over 2 weeks assessed as HNE-dG adducts using [32P]labeling based autoradiography (reference value: 34 cpm); procedure, shortened: as §1
Cucurbita pepo [8] = assay: Genotoxicity in Cucurbita pepo (pumpkin) exposed to compound through spray 4 times over 2 weeks assessed as relative adduct level A6 measured per 10^9 nucleotides using HX-dG internal standard using [32P]labeling based autoradiography relative to untreated control; procedure, shortened: as §1
Cucurbita pepo [9] = assay: Genotoxicity in Cucurbita pepo (pumpkin) exposed to compound through spray 4 times over 2 weeks assessed as relative adduct level A5 measured per 10^9 nucleotides using HX-dG internal standard using [32P]labeling based autoradiography relative to untreated control; procedure, shortened: as §1
Cucurbita pepo [10] = assay: Genotoxicity inCucurbita pepo (pumpkin) exposed to compound through spray 4 times over 2 weeks assessed as relative adduct level A4 measured per 10^9 nucleotides using HX-dG internal standard using [32P]labeling based autoradiography relative to untreated control
Procedure, shortened: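 Plants grown 2-6 weeks, groups of 2-4 sprayed four times over 2 weeks with label-rate formulations; water-sprayed controls. Leaf DNA kit-extracted. 10 µg DNA digested with micrococcal nuclease/spleen phosphodiesterase 4 h at 37 °C. NP1-enriched, then labeled with [γ-32P]ATP/T4 kinase 45 min at 37 °C. 2D PEI-cellulose TLC, imager readout. Samples spiked with 50 fmol HX-dG standard.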

Cucurbita pepo [11] = assay: Genotoxicity in Cucurbita pepo (pumpkin) exposed to compound through spray 4 times over 2 weeks assessed as relative adduct level A3 measured per 10^9 nucleotides using HX-dG internal standard using [32P]labeling based autoradiography relative to untreated control; procedure, shortened: as §1
Glycine max [12] = assay: Genotoxicity in Glycine max (soybean) exposed to compound through spray 4 times over 2 weeks assessed as relative adduct level A2 measured per 10^9 nucleotides using HX-dG internal standard using [32P]labeling based autoradiography relative to untreated control; procedure, shortened: as §1
Glycine max [13] = assay: Genotoxicity in Glycine max (soybean) exposed to compound through spray 4 times over 2 weeks assessed as relative adduct level A1 measured per 10^9 nucleotides using HX-dG internal standard using [32P]labeling based autoradiography relative to untreated control; procedure, shortened: as §1
Cucurbita pepo [14] = assay: Genotoxicity in Cucurbita pepo (pumpkin) exposed to compound through spray 4 times over 2 weeks assessed as relative adduct level A2 measured per 10^9 nucleotides using HX-dG internal standard using [32P]labeling based autoradiography relative to untreated control; procedure, shortened: as §1
Cucurbita pepo [15] = assay: Genotoxicity in Cucurbita pepo (pumpkin) exposed to compound through spray 4 times over 2 weeks assessed as relative adduct level A1 measured per 10^9 nucleotides using HX-dG internal standard using [32P]labeling based autoradiography relative to untreated control; procedure, shortened: as §1
Cucurbita pepo [16] = assay: Genotoxicity in Cucurbita pepo (pumpkin) exposed to compound through spray 4 times over 2 weeks assessed as relative adduct level A6 measured per 10^9 nucleotides using [32P]labeling based autoradiography relative to untreated control; procedure, shortened: as §1
Cucurbita pepo [17] = assay: Genotoxicity in Cucurbita pepo (pumpkin) exposed to compound through spray 4 times over 2 weeks assessed as relative adduct level A5 measured per 10^9 nucleotides using [32P]labeling based autoradiography relative to untreated control; procedure, shortened: as §1
Cucurbita pepo [18] = assay: Genotoxicity in Cucurbita pepo (pumpkin) exposed to compound through spray 4 times over 2 weeks assessed as relative adduct level A4 measured per 10^9 nucleotides using [32P]labeling based autoradiography relative to untreated control; procedure, shortened: as §1
Cucurbita pepo [19] = assay: Genotoxicity in Cucurbita pepo (pumpkin) exposed to compound through spray 4 times over 2 weeks assessed as relative adduct level A3 measured per 10^9 nucleotides using [32P]labeling based autoradiography relative to untreated control; procedure, shortened: as §1
Cucurbita pepo [20] = assay: Genotoxicity in Cucurbita pepo (pumpkin) exposed to compound through spray 4 times over 2 weeks assessed as relative adduct level A2 measured per 10^9 nucleotides using [32P]labeling based autoradiography relative to untreated control; procedure, shortened: as §1
Cucurbita pepo [21] = assay: Genotoxicity in Cucurbita pepo (pumpkin) exposed to compound through spray 4 times over 2 weeks assessed as relative adduct level A1 measured per 10^9 nucleotides using [32P]labeling based autoradiography relative to untreated control; procedure, shortened: as §1
Vitis vinifera [22] = assay: Genotoxicity in Vitis vinifera exposed to compound through spray 4 times over 2 weeks assessed as relative adduct level A3 measured per 10^9 nucleotides using HX-dG internal standard using [32P]labeling based autoradiography relative to untreated control; procedure, shortened: as §1
Glycine max [23] = assay: Genotoxicity in Glycine max (soybean) exposed to compound through spray 4 times over 2 weeks assessed as HNE-dG adducts measured per 10^9 nucleotides using [32P]labeling based autoradiography (reference value: 2 no unit); procedure, shortened: as §1
Vitis vinifera [24] = assay: Genotoxicity in Vitis vinifera exposed to compound through spray 4 times over 2 weeks assessed as relative adduct level A2 measured per 10^9 nucleotides using HX-dG internal standard using [32P]labeling based autoradiography relative to untreated control; procedure, shortened: as §1
Vitis vinifera [25] = assay: Genotoxicity in Vitis vinifera exposed to compound through spray 4 times over 2 weeks assessed as relative adduct level A1 measured per 10^9 nucleotides using HX-dG internal standard using [32P]labeling based autoradiography relative to untreated control; procedure, shortened: as §1

SMILES: N#Cc1c(Cl)c(Cl)c(Cl)c(C#N)c1Cl [CHLOROTHALONIL]
- Activity (Glycine max [1]): 324
- Activity (Glycine max [2]): 91
- Activity (Glycine max [3]): 134
- Activity (Glycine max [4]): 136
- Activity (Glycine max [5]): 172
- Activity (Glycine max [6]): 797
- Activity (Glycine max [7]): 8163 cpm
- Activity (Cucurbita pepo [8]): 71701 cpm
- Activity (Cucurbita pepo [9]): 3195 cpm
- Activity (Cucurbita pepo [10]): 679 cpm
- Activity (Cucurbita pepo [11]): 3033 cpm
- Activity (Glycine max [12]): 8753 cpm
- Activity (Glycine max [13]): 40547 cpm
- Activity (Cucurbita pepo [14]): 1323 cpm
- Activity (Cucurbita pepo [15]): 3731 cpm
- Activity (Cucurbita pepo [16]): 1409
- Activity (Cucurbita pepo [17]): 63
- Activity (Cucurbita pepo [18]): 13
- Activity (Cucurbita pepo [19]): 60
- Activity (Cucurbita pepo [20]): 26
- Activity (Cucurbita pepo [21]): 73
- Activity (Vitis vinifera [22]): 9447 cpm
- Activity (Glycine max [23]): 160
- Activity (Vitis vinifera [24]): 4015 cpm
- Activity (Vitis vinifera [25]): 2201 cpm
